Test results as given in ChEMBL document CHEMBL5038594, “Structural Fine-Tuning of Desmuramylpeptide NOD2 Agonists Defines Their In Vivo Adjuvant Activity” (J Med Chem, 2021).
Activity calls are given as the source filed them. The calls are words filed in the database; no cut-off is given here.

What was measured:
PBMC [1] = assay: Immunostimulatory activity in human PBMC cells assessed as increase in IL-6 production at 2 uM incubated for 18 hrs by flow cytometry analysis; format: functional, cell-based
Outline: (§1)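 Human PBMCs from healthy donors, 1 × 10^6 cells/mL in RPMI 1640 with 10% FBS, treated with 2 μM compound or 0.1% DMSO, without or with LPS 10 ng/mL, for 18 h at 37 °C. Supernatant cytokines quantified by cytometric bead array (human inflammatory panel) on a flow cytometer against recombinant standards. Four independent donors. Repeated-measures one-way ANOVA with Dunnett.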

PBMC [2] = assay: Immunostimulatory activity in human PBMC cells assessed as increase in IL-8 production at 2 uM incubated for 18 hrs by flow cytometry analysis; format: functional, cell-based; outline: as §1
PBMC [3] = assay: Immunostimulatory activity in human PBMC cells assessed as increase in IL-1beta production at 2 uM incubated for 18 hrs by flow cytometry analysis; format: functional, cell-based; outline: as §1
PBMC [4] = assay: Immunostimulatory activity in human PBMC cells assessed as increase in TNF-alpha production at 2 uM incubated for 18 hrs by flow cytometry analysis; format: functional, cell-based; outline: as §1
PBMC [5] = assay: Immunostimulatory activity in human PBMC cells assessed as increase in LPS-induced IL-8 production at 2 uM incubated for 18 hrs by flow cytometry analysis; format: functional, cell-based; outline: as §1
PBMC [6] = assay: Immunostimulatory activity in human PBMC cells assessed as increase in LPS-induced IL-6 production at 2 uM incubated for 18 hrs by flow cytometry analysis; format: functional, cell-based; outline: as §1
PBMC [7] = assay: Immunostimulatory activity in human PBMC cells assessed as increase in LPS-induced IL-1beta production at 2 uM incubated for 18 hrs by flow cytometry analysis; format: functional, cell-based; outline: as §1
PBMC [8] = assay: Immunostimulatory activity in human PBMC cells assessed as increase in LPS-induced TNF-alpha production at 2 uM incubated for 18 hrs by flow cytometry analysis; format: functional, cell-based; outline: as §1
BMDC [9] = assay: Induction of mouse BMDC-mediated ovalbumin specific CD4+ T cell activation assessed as increase in CD25 expression at 10 uM incubated for 72 hrs by CFSE staining based flow cytometric analysis; format: functional
Outline: (§2)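 BMDCs from C57BL/6 mouse tibia (7 days in GM-CSF 20 ng/mL, >90% CD11c+) pulsed 18 h with compound (1 or 10 μM) plus ovalbumin 50 μg/mL, then washed. They were cocultured 72 h with CFSE-labelled naive OT-II CD4+ T cells. CD25+/CFSE-low fraction of live Thy1.2+CD4+ cells read by flow cytometry; supernatant cytokines also measured. Duplicates of two independent experiments.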

BMDC [10] = assay: Induction of mouse BMDC-mediated ovalbumin specific CD4+ T cell activation assessed as increase in CD25 expression at 1 uM incubated for 72 hrs by CFSE staining based flow cytometric analysis; format: functional; outline: as §2
BMDC [11] = assay: Induction of mouse BMDC-mediated ovalbumin specific CD4+ T cell activation assessed as increase in IL-2 production at 10 uM incubated for 72 hrs by flow cytometric analysis; format: functional, cell-based; outline: as §2
BMDC [12] = assay: Induction of mouse BMDC-mediated ovalbumin specific CD4+ T cell activation assessed as increase in IL-6 production at 10 uM incubated for 72 hrs by flow cytometric analysis; format: functional, cell-based; outline: as §2
BMDC [13] = assay: Induction of mouse BMDC-mediated ovalbumin specific CD4+ T cell activation assessed as increase in IFN-gamma production at 10 uM incubated for 72 hrs by flow cytometric analysis; format: functional, cell-based; outline: as §2
BMDC [14] = assay: Induction of mouse BMDC-mediated ovalbumin specific CD4+ T cell activation assessed as increase in TNF-alpha production at 10 uM incubated for 72 hrs by flow cytometric analysis; format: functional, cell-based; outline: as §2
BMDC [15] = assay: Induction of mouse BMDC-mediated ovalbumin specific CD4+ T cell activation assessed as increase in IL-17A production at 10 uM incubated for 72 hrs by flow cytometric analysis; format: functional, cell-based; outline: as §2
Mus musculus [16] = assay: Immuno-adjuvant activity in NIH/OlaHsd mouse assessed as increase in ovalbumin specific IgG production in sera at 0.30 micromol administered subcutaneously on day 1 and as booster dose on day 21 with ovalbumin loaded neutral liposomes and measured 1 week post booster dose by ELISA; format: functional, organism-based; details: dose 0.3 µmol, time 28.0 day
Outline: (§3)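 Groups of 5 female NIH/OlaHsd mice, 2.0–2.5 months old, immunized with ovalbumin-loaded neutral liposomes (10 μg ovalbumin per dose) containing 0.30 μmol adjuvant per dose, plus one booster dose. Serum ovalbumin-specific IgG, IgG1 and IgG2a measured 1 week after the booster. Mean ± SEM of 5 mice.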

Mus musculus [17] = assay: Immuno-adjuvant activity in NIH/OlaHsd mouse assessed as increase in ovalbumin specific […] associated IgG2a production in sera at 0.30 micromol administered subcutaneously on day 1 and as booster dose on day 21 with ovalbumin loaded neutral liposomes and measured 1 week post booster dose by ELISA; format: functional, organism-based; details: dose 0.3 µmol, time 28.0 day; outline: as §3
[18] = Cytotoxicity against HEK-Blue hNOD2 cells assessed as reduction in metabolic activity at 20 uM incubated for 18 hrs by MTS assay; format: toxicity, cell-based; details: human, hek-blue hnod2, 18 h
Outline: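 HEK-Blue NOD2 cells, 40 000 per well, exposed to 20 μM compound or 0.1% DMSO for 18 h at 37 °C, 5% CO2. Metabolic activity measured by MTS (CellTiter 96 AQueous One) reagent. Duplicates, two independent biological replicates.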

[19] = target: T1, Nucleotide-binding oligomerization domain-containing protein 1 (Homo sapiens) (UniProt Q9Y239); assay: Agonist activity at NOD1 in HEK-Blue hNOD2 cells assessed as increase in NFkappaB transactivation-mediated SEAP activity measured after 18 hrs by spectrophotometric method; format: cell-based; details: HEK-Blue hNOD1, in the assay text read “HEK-Blue hNOD1 cells” for “HEK-Blue hNOD2 cells”
T1 sequence (whole entry): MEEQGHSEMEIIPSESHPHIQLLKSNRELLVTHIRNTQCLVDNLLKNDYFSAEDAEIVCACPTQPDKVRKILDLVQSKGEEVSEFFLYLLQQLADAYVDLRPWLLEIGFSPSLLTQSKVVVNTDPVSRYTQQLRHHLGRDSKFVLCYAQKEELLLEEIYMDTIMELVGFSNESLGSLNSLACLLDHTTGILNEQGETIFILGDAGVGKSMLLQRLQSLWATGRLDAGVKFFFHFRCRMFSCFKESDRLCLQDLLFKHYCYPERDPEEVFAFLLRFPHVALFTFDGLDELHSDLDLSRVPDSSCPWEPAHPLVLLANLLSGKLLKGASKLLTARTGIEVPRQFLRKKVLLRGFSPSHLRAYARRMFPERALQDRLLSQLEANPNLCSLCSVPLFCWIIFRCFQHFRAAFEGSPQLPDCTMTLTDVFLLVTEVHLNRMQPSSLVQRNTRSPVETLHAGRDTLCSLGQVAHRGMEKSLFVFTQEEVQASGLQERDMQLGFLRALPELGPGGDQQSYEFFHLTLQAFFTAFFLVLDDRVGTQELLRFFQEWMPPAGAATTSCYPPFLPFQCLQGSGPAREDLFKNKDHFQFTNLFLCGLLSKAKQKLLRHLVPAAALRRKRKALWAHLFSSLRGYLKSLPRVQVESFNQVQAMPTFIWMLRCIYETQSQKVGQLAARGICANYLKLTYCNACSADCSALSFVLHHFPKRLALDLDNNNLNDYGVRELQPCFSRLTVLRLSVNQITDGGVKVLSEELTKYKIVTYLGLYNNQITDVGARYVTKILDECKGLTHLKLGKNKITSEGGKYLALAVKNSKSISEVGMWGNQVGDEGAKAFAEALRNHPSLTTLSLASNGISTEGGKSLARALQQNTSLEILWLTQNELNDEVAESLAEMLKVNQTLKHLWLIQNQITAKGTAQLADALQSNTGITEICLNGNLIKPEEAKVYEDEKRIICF
Outline: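 Counter-screen in HEK-Blue NOD1 cells (HEK293 stably expressing human NOD1 plus an NF-κB-inducible SEAP reporter), seeded at 2.5 × 10^5 cells/mL in HEK-Blue detection medium. Compounds at 2 μM versus 0.1% DMSO vehicle, 18 h at 37 °C, 5% CO2. SEAP read as absorbance at 630 nm. Duplicates, at least two independent experiments.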

Mus musculus [20] = assay: Immuno-adjuvant activity in NIH/OlaHsd mouse assessed as increase in ovalbumin specific […] associated IgG1 production in sera at 0.15 micromol administered subcutaneously on day 1 and as booster dose on day 21 and 28 with ovalbumin loaded liposomes by ELISA; format: functional, organism-based; details: dose 0.15 µmol, time 28.0 day
Outline: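 Groups of 5 female NIH/OlaHsd mice, 2.0–2.5 months old, immunized with ovalbumin-loaded liposomes (10 μg ovalbumin per dose) containing 0.15 μmol adjuvant per dose. Liposomes were neutral (PC–cholesterol 7:5), anionic (PC–cholesterol–dicetylphosphate 7:5:1) or mannosylated (PC–cholesterol–mannose-PEG-PA 7:5:0.5). Serum ovalbumin-specific IgG, IgG1 and IgG2a measured 1 week after the second booster. Mean ± SEM.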

Mus musculus [21] = assay: Immuno-adjuvant activity in NIH/OlaHsd mouse assessed as increase in ovalbumin specific […] associated IgG1 production in sera at 0.30 micromol administered subcutaneously on day 1 and as booster dose on day 21 with ovalbumin loaded neutral liposomes and measured 1 week post booster dose by ELISA; format: functional, organism-based; details: dose 0.3 µmol, time 28.0 day; outline: as §3

Row | SMILES | Activity (PBMC [1]) | Activity (PBMC [2]) | Activity (PBMC [3]) | Activity (PBMC [4]) | Activity (PBMC [5]) | Activity (PBMC [6]) | Activity (PBMC [7]) | Activity (PBMC [8]) | Activity (Mus musculus [16]) | Activity (Mus musculus [17]) | Activity [18] | Activity [19] | Activity (Mus musculus [21]) | further results
1 | COc1cc(/C=C/C(=O)NCC(=O)N[C@H](C(=O)N[C@H](CCC(=O)OC2CCCC2)C(=O)OC2CCCC2)C(C)C)ccc1O | Active | Active | Active | Active | Active | Active | Active | Active | inactive | inactive | Non-Toxic | inactive |  | Activity (BMDC [9]): Active; Activity (BMDC [10]): Active; Activity (BMDC [11]): Active; Activity (BMDC [12]): Active; Activity (BMDC [13]): Active; Activity (BMDC [14]): Active; Activity (BMDC [15]): Active
2 | CC(=O)N[C@H]1C(O)O[C@H](CO)[C@@H](O)[C@@H]1O[C@H](C)C(=O)N[C@@H](C)C(=O)N[C@H](CCC(=O)O)C(N)=O (stereo partly specified) [MURAMYL DIPEPTIDE] | Active | Active | Active | Active | Active | Active | Active | Active |  |  | Non-Toxic | inactive |  | Activity (Mus musculus [20]): Active
3 | CCOC(=O)CC[C@@H](NC(=O)[C@@H](NC(=O)CNC(=O)/C=C/c1ccc(O)c(OC)c1)C(C)C)C(=O)OCC |  |  |  |  |  |  |  |  | Active |  | Non-Toxic | inactive | Active | 
4 | CCCCCCCCCCCC(=O)Oc1ccc(/C=C/C(=O)NCC(=O)N[C@H](C(=O)N[C@H](CCC(=O)OCC)C(=O)OCC)C(C)C)cc1OC | Active | Active | Active | Active | Active | Active | Active | Active |  | inactive | Non-Toxic | inactive |  | 
5 | CCCCCCCCCCCCCCCCCC(=O)Oc1ccc(/C=C/C(=O)NCC(=O)N[C@H](C(=O)N[C@H](CCC(=O)OCC)C(=O)OCC)[C@@H](C)O)cc1OC | inactive | inactive | inactive | inactive | Active | Active | Active | Active |  |  | Non-Toxic | inactive | inactive | 
